ChEMBL document CHEMBL3414506 (J Med Chem, 2015)

Assays:
[1] = Growth inhibition of human castration-resistant prostate cancer cells; type: functional, cell-based; settings: Cancer cell lines
[2] = target: T1, Steroid 17-alpha-hydroxylase/17,20 lyase (Homo sapiens, UniProt P05093); experiment: Inhibition of human CYP17 up to 10 uM using 17alpha-hydroxypregnenolone substrate relative to control
T1 sequence (P05093 whole entry): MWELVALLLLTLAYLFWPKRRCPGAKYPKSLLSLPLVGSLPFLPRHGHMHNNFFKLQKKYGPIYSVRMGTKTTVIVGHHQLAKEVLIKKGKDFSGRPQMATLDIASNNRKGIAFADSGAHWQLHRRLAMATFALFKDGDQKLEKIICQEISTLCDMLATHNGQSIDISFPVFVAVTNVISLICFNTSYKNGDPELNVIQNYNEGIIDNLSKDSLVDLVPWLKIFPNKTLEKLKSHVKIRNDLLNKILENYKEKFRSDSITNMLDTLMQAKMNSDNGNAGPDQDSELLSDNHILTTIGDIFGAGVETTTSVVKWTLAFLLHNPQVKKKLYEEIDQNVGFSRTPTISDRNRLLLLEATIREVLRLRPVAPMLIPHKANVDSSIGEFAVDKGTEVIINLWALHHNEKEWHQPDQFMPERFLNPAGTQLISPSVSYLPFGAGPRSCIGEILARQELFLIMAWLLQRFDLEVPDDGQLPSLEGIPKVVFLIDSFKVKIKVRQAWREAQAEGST
Procedure, shortened: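 CYP17 assay with 17α-hydroxypregnenolone substrate at 10 μM (Km 560 nM). Screening used 150 nM inhibitor, tested up to 10 μM. Values are the mean ± SDM of at least two experiments.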

LAPC4 [3] = experiment: Antitumor activity against human LAPC4 cells xenografted in SCID mouse assessed as tumor volume at 0.13 mmol/kg, sc dosed twice daily (reference value: 2410.28 mm3); type: functional
LAPC4 [4] = experiment: Antitumor activity against human LAPC4 cells xenografted in SCID mouse assessed as regression of tumor volume at 0.13 mmol/kg, sc dosed twice daily; type: functional
[5] = Cmax in SCID mouse at 50 mg/kg, sc; type: ADME, organism-based; design: dose 50 mg/kg, route subcutaneous; settings: in vivo
Procedure, shortened: (§1)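 Male SCID mice were dosed subcutaneously at 50 or 100 mg/kg. Plasma levels were measured by reverse-phase HPLC against an internal standard, with a detection limit of 100 ng/mL and inter- and intra-assay variability under 10%. Parameters were calculated noncompartmentally from the plasma concentration–time profile.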

[6] = Tmax in SCID mouse at 50 mg/kg, sc; type: ADME, organism-based; design: dose 50 mg/kg, route subcutaneous; settings: in vivo; procedure, shortened: as §1
Plasma [7] = experiment: Retention time in mouse plasma by reverse phase HPLC method; type: ADME, cell-free
Procedure, shortened: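 Mouse plasma from male SCID mice dosed s.c. at 50 or 100 mg/kg, analysed by validated reverse-phase HPLC with an internal standard. Analyte resolved from the internal standard, a metabolite and endogenous plasma components. Calibration linear; inter- and intra-assay variability under 10%; detection limit 100 ng/mL.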

[8] = Clearance in SCID mouse at 50 mg/kg, sc; type: ADME, organism-based; design: dose 50 mg/kg, route subcutaneous; settings: in vivo; procedure, shortened: as §1
LAPC4 [9] = experiment: Antitumor activity against human LAPC4 cells xenografted in SCID mouse assessed as reduction in tumor volume at 0.15 mmol/kg, sc dosed twice daily starting 1 day after tumor cell inoculation and measured after 16 weeks of treatment; type: functional
Procedure, shortened: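 3 × 10^7 LAPC-4 cells were injected subcutaneously into the dorsal flank of male SCID mice. From 1 day after inoculation, mice received 0.15 mmol/kg s.c. twice daily, alongside vehicle and castrated groups. The dose was cut by 78.6% for one interval, then resumed. Tumour volume was measured weekly, and percent change was computed after 16 weeks.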

[10] = Mean residence time in SCID mouse at 50 mg/kg, sc; type: ADME, organism-based; design: dose 50 mg/kg, route subcutaneous; settings: in vivo; procedure, shortened: as §1
[11] = AUC in SCID mouse at 50 mg/kg, sc; type: ADME, organism-based; design: dose 50 mg/kg, route subcutaneous; settings: plasma; procedure, shortened: as §1
Plasma [12] = experiment: Drug metabolism in mouse plasma assessed as retention time of metabolite by reverse phase HPLC method; type: ADME, cell-free
Procedure, shortened: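 Mouse plasma was analysed by reverse-phase HPLC after subcutaneous dosing. The parent compound, an internal standard, the metabolite and endogenous components were resolved by retention time.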

[13] = Cmax in SCID mouse at 100 mg/kg, sc; type: ADME, organism-based; design: dose 100 mg/kg, route subcutaneous; settings: in vivo; procedure, shortened: as §1
[14] = AUC in SCID mouse at 100 mg/kg, sc; type: ADME, organism-based; design: dose 100 mg/kg, route subcutaneous; settings: plasma; procedure, shortened: as §1
[15] = Mean residence time in SCID mouse at 100 mg/kg, sc; type: ADME, organism-based; design: dose 100 mg/kg, route subcutaneous; settings: in vivo; procedure, shortened: as §1
LAPC4 [16] = experiment: Antitumor activity against human LAPC4 cells xenografted in SCID mouse with castration assessed as regression of tumor volume at 0.13 mmol/kg, sc dosed twice daily; type: functional
Mus musculus [17] = experiment: Elimination half life in SCID mouse at 100 mg/kg, sc; type: ADME, organism-based; design: dose 100 mg/kg, route subcutaneous; settings: in vivo; procedure, shortened: as §1
[18] = Tmax in SCID mouse at 100 mg/kg, sc; type: ADME, organism-based; design: dose 100 mg/kg, route subcutaneous; settings: in vivo; procedure, shortened: as §1
Mus musculus [19] = experiment: Volume of distribution in SCID mouse at 100 mg/kg, sc; type: ADME, organism-based; design: dose 100 mg/kg, route subcutaneous; settings: in vivo; procedure, shortened: as §1
Mus musculus [20] = experiment: Drug elimination constant in SCID mouse at 50 mg/kg, sc; type: ADME, organism-based; design: dose 50 mg/kg, route subcutaneous; settings: in vivo; procedure, shortened: as §1
Mus musculus [21] = experiment: Elimination half life in SCID mouse at 50 mg/kg, sc; type: ADME, organism-based; design: dose 50 mg/kg, route subcutaneous; settings: in vivo; procedure, shortened: as §1
Mus musculus [22] = experiment: Volume of distribution in SCID mouse at 50 mg/kg, sc; type: ADME, organism-based; design: dose 50 mg/kg, route subcutaneous; settings: in vivo; procedure, shortened: as §1
[23] = target: T1, Steroid 17-alpha-hydroxylase/17,20 lyase; experiment: Inhibition of human CYP17 expressed in Escherichia coli
Procedure, shortened: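 Whole-cell assay: intact Escherichia coli cells expressing human CYP17 used as the enzyme source; inhibition expressed as IC50.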

[24] = target: T1, Steroid 17-alpha-hydroxylase/17,20 lyase; experiment: Inhibition of human CYP17 using 17alpha-hydroxypregnenolone substrate

Q: With CC(O)(CS(=O)(=O)c1ccc(F)cc1)C(=O)Nc1ccc(C#N)c(C(F)(F)F)c1 (centres undefined) [BICALUTAMIDE] as the molecule, how does the IC50 [1] read?
A: The IC50 was 18000 nM.

Q: For C[C@]12CC[C@H](O)CC1=CC[C@@H]1[C@@H]2CC[C@]2(C)C(n3nccn3)=CC[C@@H]12, which “inhibition (INH)” value [2] is on record?
A: Its value is “Not Active”.

Q: Which Activity (LAPC4 [3]) does the source give for C[C@]12CC[C@H](O)CC1=CC[C@@H]1[C@@H]2CC[C@]2(C)C(n3cnc4ccccc43)=CC[C@@H]12 [GALETERONE] here?
A: The Activity was 6.94 mm3.

Q: And the inhibition in vivo at 130 µmol/kg (LAPC4 [4])?
A: Its inhibition in vivo at 130 µmol/kg is 26.6%.

Q: What about the Cmax [5] of the same molecule?
A: The Cmax was 16800 ng/mL.

Q: And the Tmax [6]?
A: Its Tmax is 30 min.

Q: What about the Retention_time (Plasma [7]) of the same molecule?
A: Its Retention_time is 21.6 min.

Q: What about the CL/F [8] of the same molecule?
A: Its CL/F is 33.1 mL/min/kg.

Q: What about the inhibition in vivo at 150 µmol/kg (LAPC4 [9]) of the same molecule?
A: The inhibition in vivo at 150 µmol/kg was 93.8%.

Q: And the IC50 [1]?
A: The IC50 was 2900 nM.

Q: And the MRT [10]?
A: The MRT was 65.4 min.

Q: What about the AUC [11] of the same molecule?
A: The AUC was 24000 ng·h/mL.

Q: What about the Retention_time (Plasma [12]) of the same molecule?
A: The Retention_time was 17.3 min.

Q: What about the Cmax [13] of the same molecule?
A: The Cmax was 32200 ng/mL.

Q: What about the AUC [14] of the same molecule?
A: The AUC was 30200 ng·h/mL.

Q: What about the MRT [15] of the same molecule?
A: Its MRT is 60.5 min.

Q: And the inhibition in vivo at 130 µmol/kg (LAPC4 [16])?
A: Its inhibition in vivo at 130 µmol/kg is 60.7%.

Q: What about the “beta t1/2” value (Mus musculus [17]) of the same molecule?
A: Its value is 36.6 min.

Q: And the Tmax [18]?
A: Its Tmax is 30 min.

Q: And the Vd (Mus musculus [19])?
A: The Vd was 3.27639 L/kg.

Q: What about the Kel (Mus musculus [20]) of the same molecule?
A: Its Kel is 0.942 h⁻¹.

Q: And the “beta t1/2” value (Mus musculus [21])?
A: Its value is 44.17 min.

Q: And the Vd (Mus musculus [22])?
A: The Vd was 2.09899 L/kg.

Q: What does the source list for C[C@]12CC[C@H](O)CC1=CC[C@@H]1[C@@H]2CC[C@]2(C)C(n3ccnc3)=CC[C@@H]12?
A: IC50 [23]: 50 nM; Retention_time (Plasma [7]): 11.5 min

Q: What does the source list for C[C@]12CCC(=O)C=C1CC[C@@H]1[C@@H]2CC[C@]2(C)C(n3cncn3)=CC[C@@H]12?
A: IC50 [24]: 55 nM; Ki [24]: 41 nM

Q: With C[C@]12CC[C@H](O)CC1=CC[C@@H]1[C@@H]2CC[C@]2(C)C(n3ncnn3)=CC[C@@H]12 as the molecule, how does the “inhibition (INH)” value [2] read?
A: Its value is “Not Active”.

Q: For C[C@]12CC[C@H](O)CC1=CC[C@@H]1[C@@H]2CC[C@]2(C)C(n3cnnn3)=CC[C@@H]12, which “inhibition (INH)” value [2] is on record?
A: Its value is “Not Active”.
